{"data": "Published values collected from several papers", "note": "Compare with care: the assays were run in different laboratories."}
{"SMILES": "CO[C@H]1CC[C@H](N2C(=O)CNc3ncc(-c4ccc(C(C)(C)O)nc4)nc32)CC1", "system": "human, plasma", "conditions": "oral, 45 mg, patients", "measurement": "Vd/F", "value": "186 L"}
{"SMILES": "CCNCCCNC/C=C\\CNCCCNCC", "system": "human, plasma", "conditions": "intravenous, 200 mg, patients, infusion", "measurement": "Vd", "value": "0.56 L/kg"}
{"SMILES": "COc1cc(C(=O)NC2CCN(C)CC2)c(F)cc1Nc1ncc(C(F)(F)F)c(Oc2cccc3c2C(=O)N(C)C3)n1", "system": "human, plasma", "conditions": "oral, 25 mg, multiple doses, once daily, patients", "measurement": "Vd/F", "value": "520 L"}
{"SMILES": "CC(C)(C)c1ccc(O)c(CN(Cc2cc(C(C)(C)C)ccc2O)C2CCC(NC(N)=O)CC2)c1 (centres unmarked)", "system": "male C57BL/6 mouse, brain", "conditions": "oral, 10 mg/kg, single dose", "measurement": "Cmax", "value": "550 ng/g"}
{"SMILES": "COc1ccc([C@@H]2CN(C(=O)[C@@H](O)CO)C[C@@]2(C)[C@@H](C)O)cc1OC1CN(c2ccc(C)cn2)C1", "system": "human, plasma", "conditions": "oral, 1.5 mg, single dose, healthy volunteers", "measurement": "Vd/F", "value": "55.7 L"}
{"SMILES": "Cc1cc(Nc2cc(N3CCN(C)CC3)nc(/C=C/c3ccccc3)n2)n[nH]1", "system": "human, plasma", "conditions": "oral, 200 mg/m², multiple doses, patients", "measurement": "Vd/F", "value": "907 L"}
{"SMILES": "C=CC(=O)N1CC2CC(n3nc(-c4ccc(C(=O)Nc5ccccn5)cc4)c4c(N)ncnc43)CC2C1 (centres unmarked)", "system": "SCID mouse, plasma", "conditions": "oral, 1 mg/kg", "measurement": "Cmax", "value": "61.8 ng/mL"}
{"SMILES": "CC(C)(Sc1ccncc1-c1ccc(C#N)c2ccccc12)C(=O)O", "system": "male human, plasma", "conditions": "oral, 5 mg, single dose, fed, healthy volunteers", "measurement": "Vd/F", "value": "625 L"}
